Values after ≈ are worked out from the molar mass of the structure shown.
What was measured:
Type in all cases: functional, organism-based
Trichophyton rubrum [1] = experiment: Antifungal activity against Trichophyton rubrum ATCC 10218 by CLSI method
How it was run: (§1)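 Growth scraped from 1- to 6-week-old potato dextrose slants and filtered through Miracloth. Diluted in 5% Alamar blue-RPMI 1640 (MOPS pH 7.0) to 2.7 × 10⁴ CFU/ml. Eleven twofold dilutions in duplicate. Fluorescence at 544 nm excitation/590 nm emission read before and after 35°C, 5 days. IC50 fitted from percent growth. MIC taken as no detectable growth; MFC from clear or blue wells plated on PD agar.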

Trichophyton rubrum [2] = experiment: Antifungal activity against Trichophyton rubrum ATCC MYA-4438 by CLSI method; how it was run: as §1
[3] = system: Trichophyton mentagrophytes; experiment: Antifungal activity against Trichophyton mentagrophytes ATCC 9533 by CLSI method; how it was run: as §1
Candida tropicalis = experiment: Antifungal activity against Candida tropicalis ATCC 750 after 48 hrs by CLSI method; conditions: ATCC 750, 48 h
How it was run: (§2)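 Yeast suspensions made from 3-5 colonies off 24-72 h SD agar plates in saline. They were diluted by OD630 standard curve in RPMI 1640 (0.2% dextrose, 0.03% glutamine, 0.165 M MOPS, pH 7.0) to 1.5 × 10³ CFU/ml. Twofold dilutions (11 concentrations, 20% DMSO-saline) run in duplicate. OD530 read before and after 35°C, 48 h. Line values are top test concentrations; no-growth endpoints give MIC/MFC.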

Candida parapsilosis = experiment: Antifungal activity against Candida parapsilosis ATCC 22019 after 48 hrs by CLSI method; conditions: Lodderomyces parapsilosis, ATCC 22019, 48 h; how it was run: as §2
Pichia kudriavzevii = experiment: Antifungal activity against Candida krusei ATCC 6258 after 48 hrs by CLSI method; conditions: ATCC 6258, 48 h
How it was run: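 Candida inocula came from 24–72-h SD agar colonies suspended in saline. They were diluted by OD630 standard curve into RPMI 1640 (0.2% dextrose, 0.03% glutamine, 0.165 M MOPS, pH 7.0) to 1.5 × 10³ CFU/ml. Compounds were run as 11 twofold dilutions in 20% DMSO-saline, in duplicate, at 35°C for 48 h, with OD530 read before and after. Percent growth at the top concentration, IC50, MIC, and MFC (SD agar plating) were derived.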

Candida albicans [4] = experiment: Antifungal activity against Fluconazole resistant Candida albicans clinical isolate 17 after 48 hrs by CLSI method
How it was run: (§3)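 CLSI broth microdilution. Colonies from 24–72 h SD agar suspended in saline and sized by OD630 standard curve. Inoculum 1.5 × 10³ CFU/ml (final) in RPMI 1640 (0.2% dextrose, 0.03% glutamine, 0.165 M MOPS, pH 7.0). Twofold dilutions (11 levels) from 20% DMSO-saline, in duplicate. 35°C for 48 h, OD530 read before and after. IC50 fitted from % growth. MIC: no detectable growth. MFC: subculture onto SD agar.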

Candida albicans [5] = experiment: Antifungal activity against Fluconazole resistant Candida albicans clinical isolate 1 after 48 hrs by CLSI method; how it was run: as §3
Candida albicans [6] = experiment: Antifungal activity against Candida albicans ATCC 200955 after 48 hrs by CLSI method; conditions: ATCC 200955, 48 h; how it was run: as §3
Candida albicans [7] = experiment: Antifungal activity against Candida albicans ATCC 90028 after 48 hrs by CLSI method; conditions: ATCC 90028, 48 h; how it was run: as §3
Candida albicans [8] = experiment: Antifungal activity against Candida albicans ATCC 32354 after 48 hrs by CLSI method; conditions: ATCC 32354, 48 h; how it was run: as §3
Candida albicans [9] = experiment: Antifungal activity against Candida albicans ATCC 14053 after 48 hrs by CLSI method; conditions: ATCC 14053, 48 h; how it was run: as §3
Candida albicans [10] = experiment: Antifungal activity against Candida albicans ATCC 60193 after 48 hrs by CLSI method; conditions: ATCC 60193, 48 h; how it was run: as §3

Q: With OC(Cn1cncn1)(Cn1cncn1)c1ccc(F)cc1F [FLUCONAZOLE] as the molecule, how does the IC50 (Trichophyton rubrum [1]) read?
A: The IC50 was 1800 nM.

Q: What about the MFC (Trichophyton rubrum [1]) of the same molecule?
A: The MFC was 163 µM (≈ 50 µg/mL).

Q: And the MIC (Trichophyton rubrum [1])?
A: The MIC was 1.9 µM (≈ 0.582 µg/mL).

Q: And the IC50 (Trichophyton rubrum [2])?
A: The IC50 was 2700 nM.

Q: What about the MIC (Trichophyton rubrum [2]) of the same molecule?
A: Its MIC is 6.4 µM (≈ 1.96 µg/mL).

Q: What about the IC50 [3] of the same molecule?
A: Its IC50 is 29.5 µM.

Q: And the MIC [3]?
A: The MIC was 61.2 µM (≈ 18.7 µg/mL).

Q: And the IC50 (Candida tropicalis)?
A: Its IC50 is 4.3 µM.

Q: What about the MIC (Candida tropicalis) of the same molecule?
A: The MIC was 15.3 µM (≈ 4.69 µg/mL).

Q: What about the IC50 (Candida parapsilosis) of the same molecule?
A: Its IC50 is 3.4 µM.

Q: And the MIC (Candida parapsilosis)?
A: Its MIC is 10.2 µM (≈ 3.12 µg/mL).

Q: What about the IC50 (Pichia kudriavzevii) of the same molecule?
A: The IC50 was 126 µM.

Q: What about the MIC (Pichia kudriavzevii) of the same molecule?
A: The MIC was 163 µM (≈ 50 µg/mL).

Q: What about the IC50 (Candida albicans [4]) of the same molecule?
A: Its IC50 is 163 µM.

Q: What about the IC50 (Candida albicans [5]) of the same molecule?
A: The IC50 was 800 nM.

Q: What about the MIC (Candida albicans [5]) of the same molecule?
A: The MIC was 5.1 µM (≈ 1.56 µg/mL).

Q: And the IC50 (Candida albicans [6])?
A: The IC50 was 400 nM.

Q: And the MIC (Candida albicans [6])?
A: The MIC was 1.3 µM (≈ 0.398 µg/mL).

Q: What about the IC50 (Candida albicans [7]) of the same molecule?
A: Its IC50 is 800 nM.

Q: And the MIC (Candida albicans [7])?
A: The MIC was 6.4 µM (≈ 1.96 µg/mL).

Q: What about the IC50 (Candida albicans [8]) of the same molecule?
A: The IC50 was 800 nM.

Q: What about the MIC (Candida albicans [8]) of the same molecule?
A: The MIC was 5.7 µM (≈ 1.75 µg/mL).

Q: What about the IC50 (Candida albicans [9]) of the same molecule?
A: The IC50 was 500 nM.

Q: And the MIC (Candida albicans [9])?
A: The MIC was 1.3 µM (≈ 0.398 µg/mL).

Q: And the IC50 (Candida albicans [10])?
A: Its IC50 is 400 nM.

Q: And the MIC (Candida albicans [10])?
A: The MIC was 0.6 µM (≈ 0.184 µg/mL).

Reference: ChEMBL document CHEMBL1275449, “Potent in vitro antifungal activities of naturally occurring acetylenic acids” (Antimicrob Agents Chemother, 2008)
